In ChEMBL document CHEMBL1122125, “Synthesis and in vivo antitumor activity of potential 5-fluorouracil prodrugs” (1982):

Assays:
Assay type in all cases: functional
L1210 = experiment: Evaluated for cytotoxicity against L1210 mouse leukemia cells; conditions: read-out: ID50 (the source's name)
In short: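 L1210 murine leukemia cells in Eagle's minimal essential medium with 15% fetal calf serum, streptomycin (100 μg/mL), penicillin (100 units/mL) and 0.05 mM 2-mercaptoethanol. Cells counted by Coulter counter after 48 h exposure. ID50 is the 50% growth-inhibitory dose. Triplicate assays, standard deviation ±10%.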

Mus musculus [1] = experiment: Antitumor activity was determined for 7-day average percent weight change against P-388 leukemia in mice at a dose of 16 mg/kg
In short: (§1)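 Male B6D2F1J mice given 10⁶ P-388 cells ip on day 0, then treated ip once daily on days 1-4 (qd × 4), 5 mice per dose group. Compounds dosed in sterile saline, except one lipophilic thioether given in 10% Tween 80. Mice weighed on days 1 and 7; mean weight per mouse on day 1 and 7-day weight change reported in g and as percent.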

Mus musculus [2] = experiment: Antitumor activity was determined for survival range of mice against P-388 leukemia in mice at a dose of 32 mg/kg
In short: (§2)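 Male B6D2F1J mice implanted ip with 10⁶ P-388 cells on day 0; test agents given ip on days 1–4 (qd × 4) in sterile saline, or in 10% Tween 80 for the lipophilic thioether. Groups of 5 treated mice, with 10–17 untreated controls per experiment. Mice weighed on days 1 and 7 to give the 7-day weight change in g and %. Survival recorded in days as median and range.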

Mus musculus [3] = experiment: Antitumor activity was determined for average 7-day weight change against P-388 leukemia in mice at a dose of 16 mg/kg; in short: as §1
Mus musculus [4] = experiment: Antitumor activity was determined for median survival of mice against P-388 leukemia in mice at a dose of 8 mg/kg; in short: as §2
Mus musculus [5] = experiment: Antitumor activity was determined for median survival of mice against P-388 leukemia in mice at a dose of 32 mg/kg; in short: as §2
Mus musculus [6] = experiment: Percent increase in life span against P-388 leukemia in mice was determined at a dose of 16 mg/kg; conditions: P388
In short: (§3)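 Male B6D2F1J mice, 5 per dose group, received 10⁶ P-388 cells ip on day 0. Dosing was ip qd × 4 on days 1-4 in sterile saline, or 10% Tween 80 for the butyl thioether. Median survival times of treated (T) and untreated control (C, 10-17 mice) groups were compared: %ILS = [(T/C) − 1]100. Weights taken on days 1 and 7.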

Mus musculus [7] = experiment: Antitumor activity was determined for average 7-day weight change against P-388 leukemia in mice at a dose of 32 mg/kg; in short: as §1
Mus musculus [8] = experiment: Antitumor activity was determined for 7-day average percent weight change against P-388 leukemia in mice at a dose of 8 mg/kg; in short: as §1
Mus musculus [9] = experiment: Antitumor activity was determined for survival range of mice against P-388 leukemia in mice at a dose of 16 mg/kg; in short: as §2
Mus musculus [10] = experiment: Antitumor activity was determined for average weight on day 1 against P-388 leukemia in mice at a dose of 8 mg/kg
In short: (§4)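 Male B6D2F1J mice, groups of 5, inoculated ip with 10⁶ P-388 cells on day 0. Drug given ip on days 1-4 (qd × 4) in sterile saline, or in 10% Tween 80 for the poorly water-soluble thioether. Average weight per mouse recorded on day 1, with reweighing on day 7 for percent weight change. Untreated control groups had 10-17 animals per experiment.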

Mus musculus [11] = experiment: Percent increase in life span against P-388 leukemia in mice was determined at a dose of 32 mg/kg; conditions: P388; in short: as §3
Mus musculus [12] = experiment: Antitumor activity was determined for average weight on day 1 against P-388 leukemia in mice at a dose of 32 mg/kg; in short: as §4
Mus musculus [13] = experiment: Antitumor activity was determined for average 7-day weight change against P-388 leukemia in mice at a dose of 8 mg/kg; in short: as §1
Mus musculus [14] = experiment: Antitumor activity was determined for survival range of mice against P-388 leukemia in mice at a dose of 8 mg/kg
In short: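 Male B6D2F1J mice, 5 per dose group, implanted ip with 10⁶ P-388 leukemia cells on day 0. Drug given ip daily on days 1-4 (qd × 4) in sterile saline, or in 10% Tween 80 for the butyl thioether. Survival range recorded in days. Untreated control groups had 10-17 animals per experiment. Mice weighed on days 1 and 7.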

Mus musculus [15] = experiment: Antitumor activity was determined for median survival of mice against P-388 leukemia in mice at a dose of 16 mg/kg; in short: as §2
Mus musculus [16] = experiment: Antitumor activity was determined for average weight on day 1 against P-388 leukemia in mice at a dose of 16 mg/kg; in short: as §1
Mus musculus [17] = experiment: Antitumor activity was determined for 7-day average percent weight change against P-388 leukemia in mice at a dose of 32 mg/kg; in short: as §1
Mus musculus [18] = experiment: Percent increase in life span against P-388 leukemia in mice was determined at a dose of 8 mg/kg; conditions: P388; in short: as §3

Compound	IC50 (L1210)	Weight change (Mus musculus [1])	Survival range (Mus musculus [2])	Average weight (Mus musculus [3])	Survival median (Mus musculus [4])	Survival median (Mus musculus [5])	ILS at 16 mg/kg (Mus musculus [6])	Average weight (Mus musculus [7])	Weight change (Mus musculus [8])	Survival range (Mus musculus [9])	Average weight (Mus musculus [10])	ILS at 32 mg/kg (Mus musculus [11])	Average weight (Mus musculus [12])	Average weight (Mus musculus [13])	Survival range (Mus musculus [14])	Survival median (Mus musculus [15])	Average weight (Mus musculus [16])	Weight change (Mus musculus [17])	ILS at 8 mg/kg (Mus musculus [18])
CCOC(=O)[C@H]1OC(n2cc(F)c(=O)[nH]c2=O)[C@H](O)[C@@H]1O (stereo not given in full)	> 1000 µM	–	–	–	–	–	–	–	–	–	–	–	–	–	–	–	–	–	–
NC[C@H]1OC(n2cc(F)c(=O)[nH]c2=O)[C@H](O)[C@@H]1O (stereo not given in full)	38 µM	16%	11	4.4 g mouse-1	12	13	0%	3.2 g mouse-1	23%	10	25.6 g mouse-1	8%	26.8 g mouse-1	5.8 g mouse-1	11	12	26.4 g mouse-1	12%	0%
